Published values collected from several papers.
Protocols differ between the studies behind these lines.
CHEK2 I157T: Serine/threonine-protein kinase Chk2 (CHEK2, Homo sapiens, UniProt O96017, I157T)
CHEK2: Serine/threonine-protein kinase Chk2 (CHEK2, Homo sapiens, UniProt O96017)

Structure (SMILES)	target	assay	setting	quantity	value
Cc1cnc(NC2CCOCC2)nc1-n1cnc(C(=O)NC(CN)c2cc(F)cc(Cl)c2)c1 (centres unmarked)	CHEK2 I157T	enzyme activity, inhibitor, radiometric	1 µM	remaining activity	82%
CN(C)CC#Cc1ccc(OCCCc2sc(N3CCc4cccc(C(=O)Nc5nc6ccccc6s5)c4C3)nc2C(=O)O)c(F)c1	CHEK2	cell-free assay, competition with immobilised ligand	1 µM	remaining binding	100%
O=C1Nc2ccc(Cl)cc2C1=Cc1cc(Cl)c(O)c(Cl)c1	CHEK2	cell-free assay	0.5 µM	remaining signal	70.2%
CCN1CCC2(CC1)NC(=O)c1c(c3ccc(Cl)c(Cl)c3n1C)C2C#N (racemic)	CHEK2	thermal stability, DSF	10 µM	ΔTm	-0.2 °C
O=C(N1CCS(=O)(=O)CC1)N1C[C@H](c2ccc(OC(F)(F)F)cc2)C[C@H](c2nc(C3CC3)no2)C1	CHEK2	cell-free assay, competition with immobilised ligand	1 µM	remaining binding	100%
Cn1c2c(Cl)c(Cl)ccc2c2cc[nH]c(=O)c21	CHEK2	thermal stability, DSF	10 µM	ΔTm	0.2 °C
COc1cc(/C=C/C(=O)CC(=O)/C=C/c2ccc(O)c(OC)c2)ccc1O	CHEK2	enzyme activity, inhibitor	1 µM	activity vs control	68%
Cc1ccc(Nc2nccc(N(C)c3ccc4c(C)n(C)nc4c3)n2)cc1S(N)(=O)=O	CHEK2	enzyme activity, inhibitor	0.3 µM	inhibition	-13%
Cn1c2c(Cl)c(Cl)ccc2c2cn[nH]c(=O)c21	CHEK2	thermal stability, DSF	10 µM	ΔTm	-0.4 °C
CCCOc1ccc([C@H]2[C@H](C(=O)O)[C@@H](c3ccc4c(c3)OCO4)CN2CC(=O)Nc2c(CC)cccc2CC)cc1	CHEK2	cell-free assay, competition with immobilised ligand	1 µM	remaining binding	88%
O=C1NC(=O)c2cc(Nc3ccc(F)cc3)c(Nc3ccc(F)cc3)cc21	CHEK2	cell-free assay	0.5 µM	remaining signal	94.3%
CO[C@@H](C)c1c(Nc2ccc([C@H](N(C)C(=O)C3CCS(=O)(=O)CC3)C(F)(F)F)cc2)cnc2cc(Cl)nn12	CHEK2	cell-free assay, competition with immobilised ligand	1 µM	remaining binding	90%
CN1CCC2(CC1)NC(=O)c1c(c3ccc(Cl)c(Cl)c3n1C)C2C#N (racemic)	CHEK2	thermal stability, DSF	10 µM	ΔTm	-0.3 °C
O=C1NC(=O)c2c1c1c3ccccc3[nH]c1n1cncc21	CHEK2	cell-free assay	0.5 µM	remaining signal	21.2%
Cc1ccc(NC(=O)c2ccc(C)c(C(F)(F)F)c2)cc1C#Cc1nn(C2CCC(O)CC2)c2ncnc(N)c12 (centres unmarked)	CHEK2	cell-free assay	10 µM	remaining signal	111%
Cn1c2c(c3ccc(Cl)c(Cl)c31)C(C#N)C1(CCNCC1)NC2=O (racemic)	CHEK2	thermal stability, DSF	10 µM	ΔTm	0.2 °C
CNC(=O)c1cc(Oc2ccc(NC(=O)Nc3ccc(Cl)c(C(F)(F)F)c3)cc2)ccn1	CHEK2 I157T	enzyme activity, inhibitor	0.3 µM	inhibition	-9%
Oc1cccc(-c2nc(N3CCOCC3)c3oc4ncccc4c3n2)c1	CHEK2	cell-free assay	0.5 µM	remaining signal	90.4%
C[C@H](c1ccc(F)cc1)N(Cc1cccc(C(=O)O)c1)C(=O)c1cnc2ccccc2c1	CHEK2	cell-free assay, competition with immobilised ligand	1 µM	remaining binding	91%
Cc1cc(NC(=O)c2cccc3cc(-c4cccc5[nH]nc(N)c45)ccc23)ccc1F	CHEK2	enzyme activity, inhibitor	0.1 µM	activity vs control	102%
CC(=O)N1CCC(c2ccc(C(=O)NC3=NCCN3)cc2C(F)(F)F)CC1	CHEK2	cell-free assay, competition with immobilised ligand	1 µM	remaining binding	100%
N#CCCc1ccc2c(c1)-c1[nH]c3ccc([N+](=O)[O-])cc3c1CC(=O)N2	CHEK2	cell-free assay	0.5 µM	remaining signal	12.6%
CC(C)CC(=O)N1CCc2nc(-c3ccc(Br)cc3)nc(N(C)Cc3ccccc3)c2C1	CHEK2	cell-free assay, competition with immobilised ligand	0.1 µM	remaining binding	100%
Cn1c2c(c3ccc(Cl)c(Cl)c31)C(C#N)C1(CCCC1)NC2=O (centres unmarked)	CHEK2	thermal stability, DSF	10 µM	ΔTm	0 °C
O=C1CCc2cc(Nc3cc(OC4CCOCC4)c([N+](=O)[O-])cc3Cl)ccc2N1	CHEK2	cell-free assay, competition with immobilised ligand	1 µM	remaining binding	69%
CN(C)C1CCN(CC#Cc2nn(C3CCCC3)c3nc(NCc4ccccc4)ncc23)C1 (centres unmarked)	CHEK2	enzyme activity, inhibitor, FRET	1 µM	inhibition	7%
